One data set relates to Streptococcus pneumoniae. In words: Antimicrobial activity against Streptococcus pneumoniae MTCC 1936 by broth microdilution method. It is filed as functional. In general terms: Dilution methods test growth across graded concentrations, often in twofold steps.
The test system of the next data set is Bacillus subtilis. In words: Antimicrobial activity against Bacillus subtilis MTCC 441 by broth microdilution method. It is filed as functional. The procedure, abridged:
(§1)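 Broth microdilution following NCCLS. Compounds were diluted in 2% DMSO in water. Fungi were grown in Sabouraud dextrose broth. Inoculum was set to 10⁸ CFU mL⁻¹ by turbidity. A primary serial-dilution screen was followed by a secondary set of lower dilutions for primary actives. Tubes were incubated at 37 °C, with growth noted at 24 and 48 h. MIC was the highest dilution preventing turbidity after spot subculture.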

A further data set concerns Clostridium tetani. The data set can be described thus: Antimicrobial activity against Clostridium tetani MTCC 449 by broth microdilution method. It is filed as functional.
The subject of another data set is Escherichia coli. In words: Antimicrobial activity against Escherichia coli MTCC 443 by broth microdilution method. It is filed as functional. The method, boiled down:
as §1

A further data set relates to Salmonella typhi. In words: Antimicrobial activity against Salmonella typhi MTCC 98 by broth microdilution method. It is filed as functional, Salmonella enterica subsp. enterica serovar Typhi. The settings on record: Salmonella enterica.
Another data set concerns Vibrio cholerae. The data set can be described thus: Antimicrobial activity against Vibrio cholerae MTCC 3906 by broth microdilution method. It is filed as functional.
The next data set concerns Candida albicans. The data set can be described thus: Antimicrobial activity against Candida albicans MTCC 227 by broth microdilution method. It is filed as functional. The procedure, abridged: as §1
The test system of a further data set is Aspergillus fumigatus. The data set can be described thus: Antimicrobial activity against Aspergillus fumigatus MTCC 3008 by broth microdilution method. It is filed as functional. The method, boiled down:
as §1

The test system of data set [1] is Mycobacterium tuberculosis. In words: Antitubercular activity against Mycobacterium tuberculosis H37Rv at 250 ug/ml. It is filed as functional.
Data set [2] deals with Mycobacterium tuberculosis. In words: Antitubercular activity against Mycobacterium tuberculosis H37Rv. It is filed as functional. The procedure, abridged: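 M. tuberculosis H37Rv was grown on Lowenstein–Jensen medium with compound at a single concentration of 250, and compared against control tubes of medium alone with the organism. Results are given as % inhibition, and the concentration giving complete inhibition of colonies was taken as the active concentration.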

Data set [3] can be described thus: Antioxidant activity assessed as ferric ion reducing activity using fe3+-TPTZ at 200 mg/ml measured as ascorbic acid per 100 g sample by FRAP assay. It is filed as physicochemical. The method, boiled down: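 FRAP assay, modified Benzie–Strain. Reagent combined TPTZ in 40 mM HCl, aqueous FeCl₃·6H₂O and acetate buffer at pH 3.6. Sample solution was mixed with 3 mL reagent and incubated 25 min at 37 °C. Fe(II)–TPTZ absorbance was read at 593 nm against an ascorbic acid standard. Results are given as ascorbic equivalents, mmol/100 g compound.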

Experimental findings from ChEMBL document CHEMBL3297718, “Ultrasound-assisted one-pot four-component synthesis of novel 2-amino-3-cyanopyridine derivatives bearing 5-imidazopyrazole scaffold and their biological broadcast” (Eur J Med Chem, 2014) are described below.

As a reminder, the MIC is the least concentration at which growth counts as inhibited. A low value points to greater potency. A word on the inhibition: it is how much of the control response was suppressed. Low readings indicate a response near the control, high ones a response far below the control.

≈ marks a conversion by molar mass, not a printed value. Where only a bound is given, the exact number is not on record here.

On to `COc1ccc(-c2cc(-c3c(C)nn(-c4ccccc4)c3-n3ccnc3)c(C#N)c(N)n2)cc1`, for which the MIC against Streptococcus pneumoniae was found to be 125 µg/mL (≈ 279 µM); in the data set on Bacillus subtilis, 100 µg/mL (≈ 223 µM); against Clostridium tetani it was 200 µg/mL (≈ 447 µM); in the data set with Escherichia coli, 125 µg/mL (≈ 279 µM); against Salmonella typhi, 200 µg/mL (≈ 447 µM); against Vibrio cholerae it was 200 µg/mL (≈ 447 µM). In addition, the MIC with Candida albicans was more than 1000 µg/mL; in the data set with Aspergillus fumigatus, 1000 µg/mL (≈ 2230 µM); in data set [2] it was 62.5 µg/mL (≈ 140 µM). In addition, at 250 µg/mL the inhibition in [1] was 94%. Besides, the Activity in data set [3] was 400.22 mmol.

For the compound `Cc1nn(-c2ccccc2)c(-n2ccnc2)c1-c1cc(-c2ccco2)nc(N)c1C#N`, the minimum inhibitory concentration (MIC) was determined as 100 µg/mL (≈ 245 µM) in the data set with Streptococcus pneumoniae; 100 µg/mL (≈ 245 µM) in the data set on Bacillus subtilis; 150 µg/mL (≈ 368 µM) in the data set on Clostridium tetani; 250 µg/mL (≈ 614 µM) in the data set on Escherichia coli; 100 µg/mL (≈ 245 µM) against Salmonella typhi; 100 µg/mL (≈ 245 µM) with Vibrio cholerae. Besides, the figures for the MIC (against Candida albicans; in the data set on Aspergillus fumigatus; in [2]) were 500 µg/mL (≈ 1230 µM), more than 1000 µg/mL and 25 µg/mL (≈ 61.4 µM), respectively. Moreover, testing at 250 µg/mL in data set [1] gave an inhibition of 96%. For the same compound, in [3], the Activity was 456.32 mmol.

Turning to `Cc1nn(-c2ccccc2)c(-n2ccnc2)c1C=O`, the MIC in the data set with Streptococcus pneumoniae was 500 µg/mL (≈ 1980 µM); in the data set with Bacillus subtilis, 250 µg/mL (≈ 991 µM); against Clostridium tetani it was 250 µg/mL (≈ 991 µM); in the data set with Escherichia coli, 100 µg/mL (≈ 396 µM); against Salmonella typhi, 125 µg/mL (≈ 495 µM); with Vibrio cholerae, 250 µg/mL (≈ 991 µM). The minimal inhibitory concentration (MIC) is more than 1000 µg/mL in the data set on Candida albicans, more than 1000 µg/mL against Aspergillus fumigatus and 100 µg/mL (≈ 396 µM) in data set [2]. Moreover, at 250 µg/mL the inhibition in data set [1] was 91%. In addition, the Activity in data set [3] is recorded as 242.88 mmol.

As to `Cc1cn(-c2c(-c3cc(-c4ccco4)nc(N)c3C#N)c(C)nn2-c2ccccc2)cn1`, the MIC is 250 µg/mL (≈ 593 µM) against Streptococcus pneumoniae; 500 µg/mL (≈ 1190 µM) with Bacillus subtilis; 500 µg/mL (≈ 1190 µM) against Clostridium tetani; 250 µg/mL (≈ 593 µM) in the data set with Escherichia coli; 200 µg/mL (≈ 475 µM) with Salmonella typhi; 200 µg/mL (≈ 475 µM) against Vibrio cholerae. For the same compound, the minimal inhibitory concentration (MIC) is more than 1000 µg/mL against Candida albicans, more than 1000 µg/mL with Aspergillus fumigatus and 100 µg/mL (≈ 237 µM) in data set [2]. Besides, at 250 µg/mL the inhibition in data set [1] was 92%. The Activity in data set [3] was 397.24 mmol.
